Source: the RNAGym collection of RNA variant scans (doi:10.1126/science.aae0568)
This sample holds only a part of the variants without activity.

B1: tRNA (parent)
chain: GUUCCGUUGGCGUAAUGGUAACGCGUCUCCCUCCUAAGGAGAAGACUGCGGGUUCGAGUCCCGUACGGAACG

Variants of: B1
Assay: yeast fitness relative to wild type (ratio to wild type); higher = fitter; tRNA-Arg(CCU), competitive growth, 37 C, YPD
Procedure, shortened: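 Start and end populations of a pooled competition were compared by 100-nucleotide paired-end sequencing of gene amplicons. The Saccharomyces cerevisiae strains carried tRNA-Arg(CCU) gene variants at the native genomic locus, synthesised with a 3% per-site mutation rate at 69 sites, and competed in YPD at 37°C for 24 hours in six parallel replicates. Darwinian fitness relative to wild type was based on the change in genotype frequencies. Genotypes required ≥ 100 starting reads, and estimates < 0.5 were set to 0.5.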

Row | Variant | yeast fitness
1 | G17C C30A C34G A37C U53C G63C | ≤ 0.5
2 | G17C C30G | 0.581
3 | G17C C30G C60G | 0.904
4 | G17C C30G U32C C60G G63A A65U C66U | 0.544
5 | G17C C30U A36G G67U A70G | ≤ 0.5
6 | G17C C30U A40G | 0.686
7 | G17C C31G | 0.634
8 | G17C C31G A42C C66U | ≤ 0.5
9 | G17C C31U A37U G41A G48A | ≤ 0.5
10 | G17C C31U A42C C49A | 0.534
11 | G17C C31U A42C U53G | ≤ 0.5
12 | G17C C33A | ≤ 0.5
13 | G17C C33G | 0.534
14 | G17C C33U G56A A69U | ≤ 0.5
15 | G17C C34A A57C | 0.561
16 | G17C C34A G50A U53G C60U | ≤ 0.5
17 | G17C C34A U59C | 0.542
18 | G17C C34G A37C C62A | 0.561
19 | G17C C34U A57G A70U | 0.558
20 | G17C C34U C61U G67A | ≤ 0.5
21 | G17C C34U G68A | 0.536

Row | Variant | yeast fitness
22 | G17C C46A | 0.609
23 | G17C C46G A57U G63A | ≤ 0.5
24 | G17C C46G C55U | 0.571
25 | G17C C46U | 0.686
26 | G17C C46U G50C C55A G63A C66U | ≤ 0.5
27 | G17C C49A | 0.571
28 | G17C C49G C61A | ≤ 0.5
29 | G17C C49U | 0.768
30 | G17C C49U C61G C66U | ≤ 0.5
31 | G17C C55A C60A | 0.716
32 | G17C C55G G67A A69C | ≤ 0.5
33 | G17C C55U A69U | ≤ 0.5
34 | G17C C55U A69U A70U | ≤ 0.5
35 | G17C C55U G63C G67C | ≤ 0.5
36 | G17C C55U G67A G68C | ≤ 0.5
37 | G17C C60A G67A | ≤ 0.5
38 | G17C C60G | ≤ 0.5
39 | G17C C60U | 0.597
40 | G17C C66A | 0.575
41 | G17C G18A C27U C46U G58A | ≤ 0.5
42 | G17C G18C A69U | ≤ 0.5

Row | Variant | yeast fitness
43 | G17C G18C C22A | ≤ 0.5
44 | G17C G18C C22A C60A | 0.529
45 | G17C G18C C22A C60A C66U | 0.561
46 | G17C G18C C22A C61U | ≤ 0.5
47 | G17C G18C C22A G41C A42U U64C | ≤ 0.5
48 | G17C G18C C22A U28C C60A C66U | 0.677
49 | G17C G18C G39A A57C | ≤ 0.5
50 | G17C G18C G51A | ≤ 0.5
51 | G17C G23C A43U C49A | 0.613
52 | G17C G23C A43U C49A C66U | 0.634
53 | G17C G23C C31G G50C C60A G63A | ≤ 0.5
54 | G17C G23C C33G G50A G68A | ≤ 0.5
55 | G17C G23C U47G | ≤ 0.5
56 | G17C G25A C49A | ≤ 0.5
57 | G17C G25C A37G | ≤ 0.5
58 | G17C G25C C29G A36U G39A | ≤ 0.5
59 | G17C G25C C61U | ≤ 0.5
60 | G17C G38A | 0.599
61 | G17C G38C G52C | ≤ 0.5
62 | G17C G39A | 0.665
63 | G17C G39C A45G U54A | ≤ 0.5

Row | Variant | yeast fitness
64 | G17C G39C A45U G58C | ≤ 0.5
65 | G17C G39C C66U A70U | ≤ 0.5
66 | G17C G41C | 0.664
67 | G17C G44A G48A | 0.529
68 | G17C G44C | 0.58
69 | G17C G44C C66U | ≤ 0.5
70 | G17C G48A A65C | 0.654
71 | G17C G48A C55U | ≤ 0.5
72 | G17C G48C A65G | 0.562
73 | G17C G48U | ≤ 0.5
74 | G17C G51A U59A C66A | ≤ 0.5
75 | G17C G52A G56A A65U A70G | ≤ 0.5
76 | G17C G52C | ≤ 0.5
77 | G17C G52C C61A C66G | 0.637
78 | G17C G56C G58C | ≤ 0.5
79 | G17C G56C G68A | ≤ 0.5
80 | G17C G63A | 0.674
81 | G17C G63A C66U | ≤ 0.5
82 | G17C G67A | 0.67
83 | G17C G68C | 0.614
84 | G17C U19A A36C A37U A65C | 0.592
